In ChEMBL document CHEMBL1142866, “Synthesis and preliminary evaluation of 18F- or 11C-labeled bicyclic nucleoside analogues as potential probes for imaging varicella-zoster virus thymidine kinase gene expression using positron emission tomography” (J Med Chem, 2007):
Calls of active or inactive are those of the source. No cut-off for these calls is given here.

Assays:
[1] = test system: OST; assay: Cytostatic activity against OST TK-/HSV1 TK+ cells at 0.038 uM; format: functional, cell-based; conditions: Homo sapiens
Method in brief: (§1)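 OST TK- control cells and OST TK- cells expressing HSV-1 TK or VZV TK were cultured 5 days with graded compound concentrations. Cells were then trypsinized and counted on a Coulter counter. CC50 is the concentration in µM that reduces cell number by 50%.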

[2] = Inhibition of recombinant VZV TK assessed as [CH3-H3]dThd phosphorylation; set-up: species or system Human alphaherpesvirus 3
Method in brief: (§2)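 Purified recombinant VZV TK (7.75 ng), HSV-1 TK (226 ng) or cytosolic TK-1 (455 ng). Buffer: 50 mM Tris-HCl pH 8.0, 2.5 mM MgCl2, 10 mM DTT, 2.5 mM ATP, 1.0 mg/mL BSA, 10 mM NaF, 1 µM [CH3-3H]dThd final. Incubated 30 min at 37 °C (linear range) with graded compound concentrations. Product caught on DE-81 disks, washed, scintillation-counted. IC50 is 50% inhibition of dThd phosphorylation.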

[3] = test system: OST; assay: Cytostatic activity against OST TK-/HSV1 TK+ cells at 1.8 uM; format: functional, cell-based; conditions: Homo sapiens, tested as the 18F-labelled form; method in brief: as §1
[4] = target: T1, Thymidine kinase (Human alphaherpesvirus 1, UniProt Q9QNF7); assay: Inhibition of recombinant HSV-1 TK assessed as [CH3-H3]dThd phosphorylation; method in brief: as §2
T1 sequence (Q9QNF7 whole entry): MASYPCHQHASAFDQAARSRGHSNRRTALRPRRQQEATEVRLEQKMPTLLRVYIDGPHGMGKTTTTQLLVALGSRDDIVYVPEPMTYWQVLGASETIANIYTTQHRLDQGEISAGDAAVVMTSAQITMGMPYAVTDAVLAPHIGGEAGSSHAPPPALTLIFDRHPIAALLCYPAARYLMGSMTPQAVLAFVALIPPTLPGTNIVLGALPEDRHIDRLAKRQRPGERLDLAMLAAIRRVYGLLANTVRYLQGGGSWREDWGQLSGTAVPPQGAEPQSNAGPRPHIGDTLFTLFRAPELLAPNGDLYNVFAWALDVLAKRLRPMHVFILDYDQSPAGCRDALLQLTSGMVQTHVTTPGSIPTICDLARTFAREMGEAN

[5] = target: T2, Thymidine kinase, cytosolic (Homo sapiens, UniProt P04183); assay: Inhibition of recombinant cytosolic TK-1 assessed as [CH3-H3]dThd phosphorylation; method in brief: as §2
T2 sequence (P04183 whole entry): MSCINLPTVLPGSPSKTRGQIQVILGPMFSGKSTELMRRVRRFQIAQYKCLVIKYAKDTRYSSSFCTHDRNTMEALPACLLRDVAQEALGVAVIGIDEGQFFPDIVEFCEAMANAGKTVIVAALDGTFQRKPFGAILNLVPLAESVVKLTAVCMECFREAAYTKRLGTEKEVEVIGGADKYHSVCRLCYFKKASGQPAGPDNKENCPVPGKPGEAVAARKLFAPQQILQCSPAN

[6] = test system: Lung; assay: Biodistribution in lung of NMRI mouse assessed as standard uptake value after 2 mins; format: ADME, organism-based; conditions: in vivo
[7] = test system: Heart; assay: Biodistribution in heart of NMRI mouse assessed as standard uptake value after 2 mins; format: ADME, organism-based; conditions: in vivo
[8] = test system: Brain; assay: Biodistribution in brain of NMRI mouse assessed as standard uptake value after 2 mins; format: ADME, organism-based; conditions: in vivo
[9] = test system: Blood; assay: Biodistribution in blood of NMRI mouse assessed as standard uptake value after 2 mins; format: ADME, organism-based; conditions: in vivo
[10] = test system: Kidney; assay: Biodistribution in kidney of NMRI mouse assessed as standard uptake value after 60 mins; format: ADME, organism-based; conditions: in vivo, 1 h
[11] = test system: Liver; assay: Biodistribution in liver of NMRI mouse assessed as standard uptake value after 60 mins; format: ADME, organism-based; conditions: in vivo, 1 h
[12] = Biodistribution in spleen/pancreas of NMRI mouse assessed as standard uptake value after 60 mins; format: ADME, organism-based; conditions: in vivo, 1 h
[13] = test system: Intestine; assay: Biodistribution in intestine of NMRI mouse after 2 mins; format: ADME, organism-based; conditions: in vivo
Method in brief: (§3)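 Male NMRI mice (30-40 g) under ketamine/xylazine i.p. anesthesia received 0.1 mL of HPLC-purified 18F tracer (0.1 mCi/mL) or 11C tracer (1 mCi/mL) in water for injection via tail vein. Killed by decapitation at 2 or 60 min (n = 3 per time). Blood, organs and carcass weighed and gamma-counted. %ID = organ cpm/total cpm recovered. Blood mass taken as 7% of body mass. Mean ± SD.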

[14] = test system: Brain; assay: Biodistribution in brain of NMRI mouse after 2 mins; format: ADME, organism-based; conditions: in vivo; method in brief: as §3
[15] = test system: Blood; assay: Biodistribution in blood of NMRI mouse after 2 mins; format: ADME, organism-based; conditions: in vivo; method in brief: as §3
[16] = Biodistribution in carcass of NMRI mouse after 2 mins; format: ADME, organism-based; conditions: in vivo; method in brief: as §3
[17] = Biodistribution in urine of NMRI mouse after 60 mins; format: ADME, organism-based; conditions: in vivo, 1 h; method in brief: as §3
[18] = test system: Kidney; assay: Biodistribution in kidney of NMRI mouse after 60 mins; format: ADME, organism-based; conditions: in vivo, 1 h; method in brief: as §3
[19] = test system: Liver; assay: Biodistribution in liver of NMRI mouse after 60 mins; format: ADME, organism-based; conditions: in vivo, 1 h; method in brief: as §3
[20] = Biodistribution in spleen/pancreas of NMRI mouse after 60 mins; format: ADME, organism-based; conditions: in vivo, 1 h; method in brief: as §3
[21] = test system: Lung; assay: Biodistribution in lung of NMRI mouse after 60 mins; format: ADME, organism-based; conditions: in vivo, 1 h; method in brief: as §3
[22] = test system: Heart; assay: Biodistribution in heart of NMRI mouse after 60 mins; format: ADME, organism-based; conditions: in vivo, 1 h; method in brief: as §3
[23] = test system: Intestine; assay: Biodistribution in intestine of NMRI mouse after 60 mins; format: ADME, organism-based; conditions: in vivo, 1 h; method in brief: as §3
[24] = test system: Brain; assay: Biodistribution in brain of NMRI mouse after 60 mins; format: ADME, organism-based; conditions: in vivo, 1 h; method in brief: as §3
[25] = test system: Blood; assay: Biodistribution in blood of NMRI mouse after 60 mins; format: ADME, organism-based; conditions: in vivo, 1 h; method in brief: as §3
[26] = Biodistribution in carcass of NMRI mouse after 60 mins; format: ADME, organism-based; conditions: in vivo, 1 h; method in brief: as §3
[27] = test system: Kidney; assay: Biodistribution in kidney of NMRI mouse assessed as standard uptake value after 2 mins; format: ADME, organism-based; conditions: in vivo
[28] = test system: Liver; assay: Biodistribution in liver of NMRI mouse assessed as standard uptake value after 2 mins; format: ADME, organism-based; conditions: in vivo
[29] = Biodistribution in spleen/pancreas of NMRI mouse assessed as standard uptake value after 2 mins; format: ADME, organism-based; conditions: in vivo
[30] = test system: Lung; assay: Biodistribution in lung of NMRI mouse assessed as standard uptake value after 60 mins; format: ADME, organism-based; conditions: in vivo, 1 h
[31] = test system: Heart; assay: Biodistribution in heart of NMRI mouse assessed as standard uptake value after 60 mins; format: ADME, organism-based; conditions: in vivo, 1 h
[32] = test system: Brain; assay: Biodistribution in brain of NMRI mouse assessed as standard uptake value after 60 mins; format: ADME, organism-based; conditions: in vivo, 1 h
[33] = test system: Blood; assay: Biodistribution in blood of NMRI mouse assessed as standard uptake value after 60 mins; format: ADME, organism-based; conditions: in vivo, 1 h
[34] = Partition coefficient, log P at pH 7.4; format: physicochemical; conditions: octanol/water
Method in brief: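 HPLC-purified radiotracer partitioned between 1-octanol and 0.025 M phosphate buffer pH 7.4. Vortexed 2 min at room temperature, centrifuged 5 min, aliquots of both phases gamma-counted. P = octanol cpm/buffer cpm after density and mass correction; n = 6.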

[35] = Drug uptake in human 293T cells transduced with VZV-tk gene after 3 hrs; format: ADME, cell-based; conditions: hek-293t
Method in brief: (§4)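 Lentivirally transduced 293T cells (VZV-tk or LacZ control) plated in triplicate at 200 000 cells/well. After 24 h, 0.25 mL fresh medium with 5 µCi of the 18F tracer (3 h) or 30 µCi of the 11C tracer (1 h) added; 37 °C, 5% CO2. Cells washed thrice with ice-cold PBS, lysed, gamma-counted. Uptake given as % total radioactivity per mg protein (Bio-Rad assay); n = 3, unpaired two-sided t-test.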

[36] = Ratio of drug uptake in LV-VZVTK-1-P transduced cells to LV-LacZ-I-P transduced 293T cells after 3 hrs; format: ADME, cell-based; conditions: human
Method in brief: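 Lentivirally transduced human embryonic kidney 293T cells (VZV-tk vs LacZ control), plated in triplicate at 200 000 cells/well. After 24 h, fresh medium with HPLC-purified [18F] tracer (5 µCi/well), 3 h at 37 °C, 5% CO2. Cells washed three times with ice-cold PBS and lysed. Lysate counted in a gamma counter. Uptake given as % total radioactivity per mg protein (Bio-Rad assay). Ratio is VZV-tk/LacZ; n=3, unpaired Student t-test.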

[37] = Drug uptake in human 293T cells transduced with LacZ gene after 3 hrs; format: ADME, cell-based; conditions: hek-293t; method in brief: as §4
[38] = Biodistribution in urine of NMRI mouse after 2 mins; format: ADME, organism-based; conditions: in vivo; method in brief: as §3
[39] = test system: Kidney; assay: Biodistribution in kidney of NMRI mouse after 2 mins; format: ADME, organism-based; conditions: in vivo; method in brief: as §3
[40] = test system: Liver; assay: Biodistribution in liver of NMRI mouse after 2 mins; format: ADME, organism-based; conditions: in vivo; method in brief: as §3
[41] = Biodistribution in spleen/pancreas of NMRI mouse after 2 mins; format: ADME, organism-based; conditions: in vivo; method in brief: as §3
[42] = test system: Lung; assay: Biodistribution in lung of NMRI mouse after 2 mins; format: ADME, organism-based; conditions: in vivo; method in brief: as §3
[43] = test system: Heart; assay: Biodistribution in heart of NMRI mouse after 2 mins; format: ADME, organism-based; conditions: in vivo; method in brief: as §3

Nc1nc(O)c2ncn(CCC(CO)CO)c2n1 [PENCICLOVIR]
Activity [1]: Active | IC50 [2]: > 50 µM

Nc1nc(=O)c2ncn(CCC(CO)CF)c2[nH]1 (centres undefined)
Activity [3]: Active | IC50 [2]: > 50 µM

O=c1nc2oc(-c3ccc(F)cc3)cc2cn1[C@H]1C[C@H](O)[C@@H](CO)O1
IC50 [2]: 0.18 µM | IC50 [4]: > 500 µM | IC50 [5]: > 500 µM

O=c1nc2oc(-c3ccccc3F)cc2cn1C1C[C@H](O)[C@@H](CO)O1 (some centres undefined)
IC50 [2]: 0.28 µM | IC50 [4]: > 500 µM | IC50 [5]: > 500 µM

O=c1nc2oc(-c3cccc(OCC[18F])c3)cc2cn1[C@H]1C[C@H](O)[C@@H](CO)O1
Drug uptake [6]: 1.1 | Drug uptake [7]: 0.6 | Drug uptake [8]: 0.1 | Drug uptake [9]: 0.9 | Drug uptake [10]: 0.7 | Drug uptake [11]: 0.7 | Drug uptake [12]: 0.1 | Drug uptake [13]: 20.7 %ID | Drug uptake [14]: 0 %ID | Drug uptake [15]: 6.2 %ID | Drug uptake [16]: 27.2 %ID | Drug uptake [17]: 29.5 %ID | Drug uptake [18]: 1.2 %ID | Drug uptake [19]: 4.4 %ID | Drug uptake [20]: 0.1 %ID | Drug uptake [21]: 0.1 %ID | Drug uptake [22]: 0 %ID | Drug uptake [23]: 60.5 %ID | Drug uptake [24]: 0 %ID | Drug uptake [25]: 0.4 %ID | Drug uptake [26]: 3.8 %ID | Drug uptake [27]: 9 | Drug uptake [28]: 3.9 | Drug uptake [29]: 1.4 | Drug uptake [30]: 0 | Drug uptake [31]: 0 | Drug uptake [32]: 0 | Drug uptake [33]: 0.1 | logD [34]: 1.24 | Drug uptake [35]: 2.29% | uptake ratio at 3 h [36]: 4.5 | Drug uptake [37]: 0.6% | Drug uptake [38]: 5.7 %ID | Drug uptake [39]: 15.5 %ID | Drug uptake [40]: 24.4 %ID | Drug uptake [41]: 1.3 %ID | Drug uptake [42]: 0.9 %ID | Drug uptake [43]: 0.3 %ID

Nc1nc2c(ncn2CCC(CO)CO)c(=O)[nH]1 [PENCICLOVIR]
IC50 [4]: 11 µM
